Experimental data pooled from the literature.
Each line is one published result; the experiments were not run side by side.
PRKD3: Serine/threonine-protein kinase D3 (PRKD3, Homo sapiens, UniProt O94806)
CDK2: Cyclin-dependent kinase 2 (CDK2, Homo sapiens, UniProt P24941)

SMILES | target | assay | test system | setting | endpoint | value
Cc1cc(O)c(-c2ccc([C@@H](C)CN(C)C)cc2)c2c1[nH]c(=O)c1sccc12 | Mitogen-activated protein kinase 6 (MAPK6, Homo sapiens, UniProt Q16659) | enzyme activity, inhibitor | – | 0.1 µM | inhibition | 2.75%
C#Cc1cc(-c2cc(Nc3nc(N[C@@H](C)c4ccc(F)cn4)ncc3Cl)n[nH]2)ccc1C=O | PRKD3 | enzyme activity, inhibitor | – | 0.2 µM | inhibition | 4.02%
C[C@]1(O)CCCN(c2nc(Nc3ccc(S(=O)(=O)N[C@H]4CC[C@H](CN5CCN(c6ccc(C7CCC(=O)NC7=O)cc6F)CC5)CC4)cc3F)ncc2C(F)(F)F)C1 (some centres unmarked) | CDK2 | protein level, degrader, western blot | TOV21G | – | Dmax | 95%
NC/C(=C\F)COc1cccc(Cn2c(=S)[nH]c(=O)c3[nH]cnc32)c1 | Alpha-1A adrenergic receptor (Adra1a, Rattus norvegicus, UniProt P43140) | ligand displacement, radioligand | – | 10 µM | inhibition | < 50%
CCCCC(=O)Nc1ccc(-c2ccc3ncn(CCC)c(=O)c3c2)cn1 | Serine/threonine-protein kinase TNNI3K (TNNI3K, Homo sapiens, UniProt Q59H18) | binding, competition with immobilised ligand | – | 0.5 µM | remaining binding | 91%
C1=C/COCc2cc(ccc2OCCN2CCCC2)Nc2nccc(n2)-c2cccc(c2)COC/1 | PRKD3 | binding | – | 0.1 µM | remaining binding | 89%
C[C@H]1CN(CC2CCN(c3ccc(C4CCC(=O)NC4=O)cc3F)CC2)CC[C@H]1NS(=O)(=O)c1ccc(Nc2ncc(C(F)(F)F)c(N3CCC[C@](C)(O)C3)n2)c(F)c1 (some centres unmarked) | CDK2 | protein level, degrader, western blot | TOV21G | – | Dmax | 93%
Cc1cc(=O)oc2cc(NC(=O)[C@H](CCCN=C(N)N)NC(=O)[C@H](CCCN=C(N)N)NC(=O)OCc3ccccc3)ccc12 | Cathepsin B (CTSB, Homo sapiens, UniProt P07858) | enzyme activity, substrate, fluorescence | – | pH 7.5 | Km | 468 µM
